# Measured values published in ChEMBL document CHEMBL1138475, “Conformationally constrained fatty acid ethanolamides as cannabinoid and vanilloid receptor probes” (J Med Chem, 2009).
# Columns and labels:
# [1] = target: Cannabinoid receptor 2 (Homo sapiens, UniProt P34972); assay: Displacement of [3H]CP-55940 from human recombinant CB2 receptor expressed in HEK293 cell membrane; type: cell membranes
# [2] = target: T1, Transient receptor potential cation channel subfamily V member 1 (Homo sapiens, UniProt Q8NER1); assay: Agonist activity at human recombinant TRPV1 expressed in HEK293 cells assessed as increase in intracellular calcium level; type: functional, cell-based
# T1 sequence (Q8NER1 whole entry): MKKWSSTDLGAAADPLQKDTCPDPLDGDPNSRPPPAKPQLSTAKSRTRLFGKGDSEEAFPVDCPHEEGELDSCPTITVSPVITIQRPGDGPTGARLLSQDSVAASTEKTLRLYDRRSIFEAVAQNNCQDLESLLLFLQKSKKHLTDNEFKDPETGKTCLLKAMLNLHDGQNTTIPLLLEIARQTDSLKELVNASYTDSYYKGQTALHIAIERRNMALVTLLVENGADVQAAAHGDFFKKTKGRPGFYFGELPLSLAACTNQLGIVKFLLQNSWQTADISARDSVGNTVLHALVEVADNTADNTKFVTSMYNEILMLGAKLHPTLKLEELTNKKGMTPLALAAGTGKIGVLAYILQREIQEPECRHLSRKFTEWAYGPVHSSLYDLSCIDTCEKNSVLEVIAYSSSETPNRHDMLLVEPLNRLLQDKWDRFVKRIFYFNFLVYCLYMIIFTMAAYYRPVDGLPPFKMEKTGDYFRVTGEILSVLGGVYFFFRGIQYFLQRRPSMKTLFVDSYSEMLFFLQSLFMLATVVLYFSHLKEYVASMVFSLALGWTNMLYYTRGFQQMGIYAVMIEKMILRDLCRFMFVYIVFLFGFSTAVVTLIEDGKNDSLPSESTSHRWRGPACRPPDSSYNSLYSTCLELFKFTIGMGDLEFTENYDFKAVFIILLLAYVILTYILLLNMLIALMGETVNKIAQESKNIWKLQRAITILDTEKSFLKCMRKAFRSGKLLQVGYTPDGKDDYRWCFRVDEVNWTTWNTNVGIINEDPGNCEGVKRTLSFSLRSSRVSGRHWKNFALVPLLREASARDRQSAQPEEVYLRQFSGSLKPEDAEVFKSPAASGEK
# Procedure, shortened: (§1)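 Stably transfected HEK-293 cells loaded 1 h at 25 °C with 4 µM Fluo-4 AM, washed, resuspended in Tyrode's buffer pH 7.4. Efficacy relative to 4 µM ionomycin. EC50 is the concentration giving half-maximal [Ca2+]i rise, by sigmoidal fit. At least triplicate.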
# [3] = target: Cannabinoid receptor 1 (Mus musculus, UniProt P47746); assay: Agonist activity at CB1 receptor expressed in mouse brain membrane by [35S]GTPgammaS binding assay; type: functional, cell membranes
# Cannabinoid receptor 1 (Mus musculus, UniProt P47746), sequence (P47746 whole entry): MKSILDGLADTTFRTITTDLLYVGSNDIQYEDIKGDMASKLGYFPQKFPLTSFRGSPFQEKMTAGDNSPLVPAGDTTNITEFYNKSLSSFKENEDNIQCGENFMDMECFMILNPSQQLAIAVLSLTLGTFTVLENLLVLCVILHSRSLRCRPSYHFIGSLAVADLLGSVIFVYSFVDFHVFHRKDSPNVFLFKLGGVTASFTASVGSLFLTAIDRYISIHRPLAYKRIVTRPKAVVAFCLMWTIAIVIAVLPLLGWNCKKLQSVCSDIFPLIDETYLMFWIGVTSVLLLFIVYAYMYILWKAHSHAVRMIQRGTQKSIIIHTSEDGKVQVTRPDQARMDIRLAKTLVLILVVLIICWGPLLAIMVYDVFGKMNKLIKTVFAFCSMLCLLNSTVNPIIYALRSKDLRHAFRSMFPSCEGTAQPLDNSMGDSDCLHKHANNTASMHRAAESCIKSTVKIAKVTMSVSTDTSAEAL
# Procedure, shortened: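 Mouse brain membranes (10 µg/mL) preincubated 30 min at 30 °C with adenosine deaminase 0.5 U/mL, in Tris buffer with MgCl2, EDTA, NaCl, DTT, 0.1% BSA, 0.1 nM [35S]GTPγS, 30 µM GDP; compounds 60 min at 30 °C. Nonspecific with 30 µM GTPγS. Filtration, scintillation counting. 0.1% DMSO vehicle. Basal subtracted; EC50 and Emax by sigmoid nonlinear regression.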
# [4] = target: T1, Transient receptor potential cation channel subfamily V member 1; assay: Agonist activity at human recombinant TRPV1 expressed in HEK293 cells assessed as increase in intracellular calcium level relative to ionomycin; type: functional, cell-based
# Procedure, shortened: as §1, with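 “7.4. Fluorescence (ex 488/em 516 nm) read at 25 °C with stirring, before and after compound at various concentrations.” for “7.4.”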
# [5] = target: Cannabinoid receptor 1 (Homo sapiens, UniProt P21554); assay: Displacement of [3H]CP-55940 from human recombinant CB1 receptor expressed in HEK293 cell membrane; type: cell membranes
# Cannabinoid receptor 1 (Homo sapiens, UniProt P21554), sequence (P21554 whole entry): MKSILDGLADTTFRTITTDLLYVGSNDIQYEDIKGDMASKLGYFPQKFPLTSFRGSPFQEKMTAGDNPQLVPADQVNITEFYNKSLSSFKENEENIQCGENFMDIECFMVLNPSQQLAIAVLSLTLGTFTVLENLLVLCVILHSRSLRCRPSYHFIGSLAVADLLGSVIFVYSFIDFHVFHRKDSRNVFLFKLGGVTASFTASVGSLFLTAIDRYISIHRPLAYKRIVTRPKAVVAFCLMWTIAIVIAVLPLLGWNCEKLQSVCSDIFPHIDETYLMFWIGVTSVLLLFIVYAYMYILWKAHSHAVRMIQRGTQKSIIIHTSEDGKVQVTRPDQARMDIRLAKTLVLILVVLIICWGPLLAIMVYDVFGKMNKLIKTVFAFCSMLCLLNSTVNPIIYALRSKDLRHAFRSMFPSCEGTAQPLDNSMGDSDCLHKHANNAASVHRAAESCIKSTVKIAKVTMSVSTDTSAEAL
# Cannabinoid receptor 2, sequence (P34972 whole entry): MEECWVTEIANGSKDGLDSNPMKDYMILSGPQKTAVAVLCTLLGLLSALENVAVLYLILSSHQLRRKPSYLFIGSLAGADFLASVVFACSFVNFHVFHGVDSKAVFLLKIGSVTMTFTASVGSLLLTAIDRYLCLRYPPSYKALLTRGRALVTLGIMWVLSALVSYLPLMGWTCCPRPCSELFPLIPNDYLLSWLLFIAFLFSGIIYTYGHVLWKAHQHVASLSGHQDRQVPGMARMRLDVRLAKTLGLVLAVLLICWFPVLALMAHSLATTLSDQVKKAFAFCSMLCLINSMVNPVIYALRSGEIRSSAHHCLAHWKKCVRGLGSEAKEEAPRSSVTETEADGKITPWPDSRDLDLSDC
smiles,measurement,setting,value
CCCCCCCC/C=C\CCCCCCCC(=O)N[C@@H]1C[C@@H]1O [listing 1 of 2 here],Ki,[1],2040 nM
same,EC50,[2],150 nM
CCCCCCCC/C=C\CCCCCCCC(=O)N[C@@H]1C[C@H]1O [listing 1 of 2 here],Ki,[1],4410 nM
same,EC50,[2],13 nM
CCCCC/C=C\C/C=C\C/C=C\C/C=C\CCCC(=O)N[C@@H]1C[C@@H]1O [listing 1 of 2 here],Ki,[1],200 nM
same,EC50,[2],610 nM
CCCCC/C=C\C/C=C\C/C=C\C/C=C\CCCC(=O)N[C@@H]1C[C@H]1O [listing 1 of 2 here],Ki,[1],190 nM
same,EC50,[2],23 nM
same,EC50,[3],780 nM
CCCCC/C=C\C/C=C\C/C=C\C/C=C\CCCC(=O)N[C@H]1C[C@H]1O,Ki,[1],190 nM
same,EC50,[2],2400 nM
same,Emax,[4],65.8%
CCCCC/C=C\C/C=C\C/C=C\C/C=C\CCCC(=O)N[C@H]1C[C@@H]1O,Ki,[1],290 nM
same,EC50,[2],47 nM
same,Emax,[4],75.7%
same,EC50,[3],2550 nM
CCCCC/C=C\C/C=C\C/C=C\C/C=C\CCCC(=O)N[C@@H]1C[C@@H]1O [listing 2 of 2 here],Emax,[4],76.5%
CCCCC/C=C\C/C=C\C/C=C\C/C=C\CCCC(=O)N[C@@H]1C[C@H]1O [listing 2 of 2 here],Emax,[4],80.3%
CCCCCCCC/C=C\CCCCCCCC(=O)N[C@@H]1C[C@@H]1O [listing 2 of 2 here],Emax,[4],62.5%
CCCCCCCC/C=C\CCCCCCCC(=O)N[C@@H]1C[C@H]1O [listing 2 of 2 here],Emax,[4],72.5%
CCCCCCCC/C=C\CCCCCCCC(=O)N[C@@H]1C[C@@H]1O (racemic),Ki,[1],340 nM
same,EC50,[2],3700 nM
CCCCCCCC/C=C\CCCCCCCC(=O)N[C@@H]1C[C@H]1O (racemic),Ki,[1],380 nM
same,EC50,[2],60 nM
CCCCC/C=C\C/C=C\C/C=C\C/C=C\CCCC(=O)N[C@@H]1C[C@@H]1O (racemic),Ki,[1],150 nM
same,EC50,[2],1900 nM
CCCCC/C=C\C/C=C\C/C=C\C/C=C\CCCC(=O)N[C@@H]1C[C@H]1O (racemic),Ki,[1],240 nM
same,EC50,[2],50 nM
CCCCCCCCCCCCCCCC(=O)N[C@@H]1C[C@@H]1O (racemic),Ki,[1],> 10000 nM
same,EC50,[2],26400 nM
same,Ki,[5],> 10000 nM
CCCCCCCCCCCCCCCC(=O)N[C@@H]1C[C@H]1O (racemic),Ki,[1],> 10000 nM
same,EC50,[2],40 nM
same,Ki,[5],> 10000 nM
CCCCC/C=C\C/C=C\C/C=C\C/C=C\CCCC(=O)NCCO [ANANDAMIDE],EC50,[2],200 nM
COc1cc(CNC(=O)CCCC/C=C/C(C)C)ccc1O [CAPSAICIN],Ki,[1],> 10000 nM
CCCCCCC(C)(C)c1ccc([C@@H]2C[C@H](O)CC[C@H]2CCCO)c(O)c1 [CP-55940],EC50,[2],10 nM
same,Emax,[4],83%
CCCCCCCC/C=C\CCCCCCCC(=O)NCCO [OLEOYLETHANOLAMIDE],Ki,[1],> 10000 nM
same,EC50,[2],3650 nM
CCCCCCCCCCCCCCCC(=O)NCCO [PALMIDROL],Ki,[1],> 5000 nM
same,EC50,[2],> 10000 nM
same,Ki,[5],> 5000 nM
